In ChEMBL document CHEMBL1153955, “Indolylarylsulfones bearing natural and unnatural amino acids. Discovery of potent inhibitors of HIV-1 non-nucleoside wild type and resistant mutant strains reverse transcriptase and coxsackie B4 virus” (J Med Chem, 2009):

Assays:
Felid alphaherpesvirus 1 = assay: Antiviral activity against Feline herpesvirus in feline […] cells assessed as inhibition of virus-induced cytopathicity; format: functional, organism-based
Feline coronavirus = assay: Antiviral activity against Feline coronavirus in feline […] cells assessed as inhibition of virus-induced cytopathicity; format: functional, organism-based; details: Alphacoronavirus 1
Influenza A virus [1] = assay: Antiviral activity against influenza H1N1 virus in MDCK cells assessed as reduction of virus-induced cytopathicity by MTS method; format: functional, organism-based; details: Influenza A virus, H1N1, MDCK
[2] = test system: Mammalian orthoreovirus 1; assay: Antiviral activity against Reovirus 1 in african green monkey Vero cells assessed as protection against virus-induced cytopathicity; format: functional, organism-based; details: Mammalian orthoreovirus 1, Vero
Summary of the method: (§1)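 Confluent cell monolayers inoculated with 100 CCID₅₀ virus. After 1-2 h adsorption, residual virus removed and cultures incubated with varying compound concentrations. Cytopathicity scored once it reached completion in untreated infected controls. EC₅₀ = dose reducing virus-induced cytopathogenicity by 50%.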

Influenza A virus [3] = assay: Antiviral activity against influenza H1N1 virus in MDCK cells assessed as reduction of virus-induced cytopathicity by visual cytopathic effect scoring method; format: functional, organism-based
Influenza A virus H3N2 [4] = assay: Antiviral activity against influenza H3N2 virus in MDCK cells assessed as reduction of virus-induced cytopathicity by visual cytopathic effect scoring method; format: functional, organism-based
[5] = test system: Vesicular stomatitis virus; assay: Antiviral activity against VSV in human HEL cells assessed as protection against virus-induced cytopathicity; format: functional, organism-based
[6] = Antiproliferative activity against human Molt4/C8 cells after 3 days; format: cell-based; details: MOLT-4, 72 h
Summary of the method: (§2)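 Cells seeded at 5 × 10⁴ to 7.5 × 10⁴ cells/200 µL with or without serial compound dilutions; incubated at 37 °C for 2 days (L1210) or 3 days (Molt4/C8, CEM). Cell numbers counted with a Coulter counter. CC₅₀ = concentration reducing proliferation by 50% versus untreated controls, read from plots of cell number (% of control) against concentration. Means of at least two independent experiments.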

Coxsackievirus B4 [7] = assay: Antiviral activity against Coxsackievirus B4 in african green monkey Vero cells assessed as protection against virus-induced cytopathicity; format: functional, organism-based; details: Enterovirus B; summary of the method: as §1
CCRF-CEM = assay: Antiproliferative activity against human CEM cells after 3 days; format: cell-based; details: 72 h; summary of the method: as §2
Human respirovirus 3 = assay: Antiviral activity against Parainfluenza virus type 3 in african green monkey Vero cells assessed as protection against virus-induced cytopathicity; format: functional, organism-based; details: Human respirovirus 3, Vero; summary of the method: as §1
[8] = Cytotoxicity against MDCK cells by MTS assay; format: cell-based, Canis lupus familiaris; details: dog
[9] = Cytotoxicity against feline CRFK cells by MTS assay; format: cell-based, Felis catus; details: cat
Influenza B virus [10] = assay: Antiviral activity against influenza B virus in MDCK cells assessed as reduction of virus-induced cytopathicity by visual cytopathic effect scoring method; format: functional, organism-based
[11] = target: Human immunodeficiency virus type 1 reverse transcriptase (Human immunodeficiency virus 1, UniProt Q72547, Y181I); assay: Inhibition of HIV1 reverse transcriptase p66/p51 Y181I mutant; details: read-out: IC50
Summary of the method: (§3)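 Substrate was 0.5 µg poly(rA)/oligo(dT) 10:1 (0.3 µM 3′-OH ends) with 10 µM [³H]dTTP, at 37 °C. Acid-precipitable radioactivity was counted on GF/C filters after TCA washes.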

[12] = test system: Human immunodeficiency virus 1; assay: Antiviral activity against HIV1 3B in human CEM cells assessed as protection against virus-induced cytopathicity after 4 days; format: functional, organism-based; details: Human immunodeficiency virus 1, 3B, CCRF-CEM, 96 h
Summary of the method: (§4)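 CEM cells (~3 × 10⁵ cells/mL) infected with ~100 CCID₅₀ per mL of HIV-1 (IIIB) or HIV-2 (ROD), then seeded into wells containing compound dilutions. After 4 days at 37 °C, syncytium (giant cell) formation was examined microscopically. EC₅₀ = concentration protecting CEM cells from HIV cytopathicity by 50%.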

[13] = target: Human immunodeficiency virus type 1 reverse transcriptase (Human immunodeficiency virus 1, UniProt Q72547); assay: Inhibition of HIV1 reverse transcriptase p66/p51; details: read-out: IC50
Vaccinia virus = assay: Antiviral activity against Vaccinia virus Lederle in human HEL cells assessed as protection against virus-induced cytopathicity; format: functional, organism-based; details: Orthopoxvirus vaccinia
[14] = Cytotoxicity against african green monkey Vero cells assessed as drug level causing microscopically detectable alteration of normal cell morphology after 3 days; format: cell-based; details: chlorocebus sabaeus
Summary of the method: (§5)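 Serial compound dilutions added to confluent HeLa or Vero monolayers. MCC = minimum concentration causing microscopically detectable alteration of cell morphology after 3 days of incubation.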

Human alphaherpesvirus 1 [15] = assay: Antiviral activity against HSV1 KOS in human HEL cells assessed as protection against virus-induced cytopathicity; format: functional, organism-based; details: Human alphaherpesvirus 1, KOS
[16] = target: Human immunodeficiency virus type 1 reverse transcriptase (Human immunodeficiency virus 1, UniProt Q72547, K103N); assay: Inhibition of HIV1 reverse transcriptase p66/p51 K103N mutant; details: read-out: IC50; summary of the method: as §3
L1210 = assay: Antiproliferative activity against mouse L1210 cells after 2 days; format: cell-based; details: L1210, 48 h; summary of the method: as §2
[17] = test system: Human immunodeficiency virus 2; assay: Antiviral activity against HIV2 ROD in human CEM cells assessed as protection against virus-induced cytopathicity after 4 days; format: functional, organism-based; details: Human immunodeficiency virus 2, ROD, CCRF-CEM, 96 h; summary of the method: as §4
Human alphaherpesvirus 2 = assay: Antiviral activity against HSV2 G in human HEL cells assessed as protection against virus-induced cytopathicity; format: functional, organism-based; details: Human alphaherpesvirus 2, strain G; summary of the method: as §1
Punta Toro virus = assay: Antiviral activity against Punta Toro virus in african green monkey Vero cells assessed as protection against virus-induced cytopathicity; format: functional, organism-based; summary of the method: as §1
[18] = Cytotoxicity against human HeLa cells assessed as drug level causing microscopically detectable alteration of normal cell morphology after 3 days; format: cell-based; summary of the method: as §5
Influenza A virus H3N2 [19] = assay: Antiviral activity against influenza H3N2 virus in MDCK cells assessed as reduction of virus-induced cytopathicity by MTS method; format: functional, organism-based
Sindbis virus = assay: Antiviral activity against Sindbis virus in african green monkey Vero cells assessed as protection against virus-induced cytopathicity; format: functional, organism-based; summary of the method: as §1
Human alphaherpesvirus 1 [20] = assay: Antiviral activity against thymidine kinase deficient and acyclovir resistant HSV1 KOS in human HEL cells assessed as protection against virus-induced cytopathicity; format: functional, organism-based; details: Human alphaherpesvirus 1, KOS
[21] = test system: Respiratory syncytial virus; assay: Antiviral activity against RSV Long in human HeLa cells assessed as protection against virus-induced cytopathicity; format: functional, organism-based; summary of the method: as §1
[22] = target: Human immunodeficiency virus type 1 reverse transcriptase (Human immunodeficiency virus 1, UniProt Q72547, L100I); assay: Inhibition of HIV1 reverse transcriptase p66/p51 L100I mutant; details: read-out: IC50; summary of the method: as §3
[23] = test system: Vesicular stomatitis virus; assay: Antiviral activity against VSV in human HeLa cells assessed as protection against virus-induced cytopathicity; format: functional, organism-based
Influenza B virus [24] = assay: Antiviral activity against influenza B virus in MDCK cells assessed as reduction of virus-induced cytopathicity by MTS method; format: functional, organism-based
[25] = Cytotoxicity against human HEL cells assessed as drug level causing microscopically detectable alteration of normal cell morphology after 3 days; format: cell-based
Coxsackievirus B4 [26] = assay: Antiviral activity against Coxsackievirus B4 in human HeLa cells assessed as protection against virus-induced cytopathicity; format: functional, organism-based; details: Enterovirus B; summary of the method: as §1
[27] = Cytotoxicity against MDCK cells assessed as drug level causing microscopically detectable alteration of normal cell morphology; format: cell-based, Canis lupus familiaris; details: dog

| Structure (SMILES) | EC50 (Felid alphaherpesvirus 1) | EC50 (Feline coronavirus) | EC50 (Influenza A virus [1]) | EC50 [2] | EC50 (Influenza A virus [3]) | EC50 (Influenza A virus H3N2 [4]) | EC50 [5] | IC50 [6] | EC50 (Coxsackievirus B4 [7]) | IC50 (CCRF-CEM) | EC50 (Human respirovirus 3) | CC50 [8] | CC50 [9] | EC50 (Influenza B virus [10]) | IC50 [11] | EC50 [12] | IC50 [13] | EC50 (Vaccinia virus) | MCC at 72 h [14] | EC50 (Human alphaherpesvirus 1 [15]) | also measured |
| --- | --- | --- | --- | --- | --- | --- | --- | --- | --- | --- | --- | --- | --- | --- | --- | --- | --- | --- | --- | --- | --- |
| Cc1cc(C)cc(S(=O)(=O)c2c(C(=O)NC(C)CC(N)=O)[nH]c3ccc(Cl)c(F)c23)c1 (stereo not drawn) | > 20 µM | > 20 µM | > 4 µM | > 20 µM | > 4 µM | > 4 µM | > 20 µM | 25 µM | > 20 µM | 27 µM | > 20 µM | 6.2 µM | 42.6 µM | > 4 µM | > 40 µM | 0.0046 µM | 0.359 µM | > 20 µM | 100 µM | > 20 µM | IC50 [16]: 3.39 µM; IC50 (L1210): 42 µM; EC50 [17]: > 10 µM; EC50 (Human alphaherpesvirus 2): > 20 µM; EC50 (Punta Toro virus): > 20 µM; MCC at 72 h [18]: 100 µM; EC50 (Influenza A virus H3N2 [19]): > 4 µM; EC50 (Sindbis virus): > 20 µM; EC50 (Human alphaherpesvirus 1 [20]): > 20 µM; EC50 [21]: 20 µM; IC50 [22]: 0.39 µM; EC50 [23]: > 20 µM; EC50 (Influenza B virus [24]): > 4 µM; MCC at 72 h [25]: 100 µM; EC50 (Coxsackievirus B4 [26]): 9 µM; MCC [27]: 20 µM |
| Cc1cc(C)cc(S(=O)(=O)c2c(C(=O)NCCS(N)(=O)=O)[nH]c3ccc(Br)cc23)c1 | > 4 µM | > 4 µM | > 800 µM | > 20 µM | > 800 µM | > 800 µM | > 4 µM | 11 µM | 12 µM | 14 µM | > 20 µM | 1.9 µM | 11.9 µM | > 800 µM | > 40 µM | 0.001 µM | 0.002 µM | > 4 µM | ≥ 20 µM | > 4 µM | IC50 [16]: 0.529 µM; IC50 (L1210): 17 µM; EC50 [17]: > 10 µM; EC50 (Human alphaherpesvirus 2): > 4 µM; EC50 (Punta Toro virus): > 20 µM; MCC at 72 h [18]: 20 µM; EC50 (Influenza A virus H3N2 [19]): > 800 µM; EC50 (Sindbis virus): > 20 µM; EC50 (Human alphaherpesvirus 1 [20]): > 4 µM; EC50 [21]: > 4 µM; IC50 [22]: 0.013 µM; EC50 [23]: > 4 µM; EC50 (Influenza B virus [24]): > 800 µM; MCC at 72 h [25]: 20 µM; EC50 (Coxsackievirus B4 [26]): ≥ 4 µM; MCC [27]: 4 µM |
| Cc1cc(C)cc(S(=O)(=O)c2c(C(=O)NC(C)CS(N)(=O)=O)[nH]c3ccc([N+](=O)[O-])cc23)c1 (stereo not drawn) | > 20 µM | > 20 µM | > 4 µM | > 20 µM | > 4 µM | > 4 µM | > 20 µM | 11 µM | ≥ 20 µM | 15 µM | > 20 µM | 9.8 µM | 47.6 µM | > 4 µM | 26.2 µM | 0.0042 µM | 0.028 µM | > 20 µM | ≥ 20 µM | > 20 µM | IC50 [16]: 3.28 µM; IC50 (L1210): 20 µM; EC50 [17]: > 10 µM; EC50 (Human alphaherpesvirus 2): > 20 µM; EC50 (Punta Toro virus): > 20 µM; MCC at 72 h [18]: ≥ 20 µM; EC50 (Influenza A virus H3N2 [19]): > 4 µM; EC50 (Sindbis virus): > 20 µM; EC50 (Human alphaherpesvirus 1 [20]): > 20 µM; EC50 [21]: > 20 µM; IC50 [22]: 0.364 µM; EC50 [23]: ≥ 20 µM; EC50 (Influenza B virus [24]): > 4 µM; MCC at 72 h [25]: ≥ 20 µM; EC50 (Coxsackievirus B4 [26]): ≥ 20 µM; MCC [27]: 20 µM |
